Results as given in ChEMBL document CHEMBL1157853, “Synthesis, pharmacological activity and comparative QSAR modeling of 1,5-N,N'-substituted-2-(substituted naphthalenesulphonyl) glutamamides as possible anticancer agents” (2010).

Key:
[1] = Antitumor activity against ip dosed mouse EAC implanted in Swiss albino mouse assessed as inhibition of ascitic fluid administered daily for 7 days measured on 9th day relative to control; format: functional, Ehrlich
Method in brief: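 Female Swiss albino mice (18-20 g, 6 per group) implanted ip with 2×10^6 EAC cells/0.2 mL. Compound in phosphate buffer pH 7.2 (PBS + 2% Tween 80 when needed) given ip daily from day 2, seven doses; controls received vehicle. Day 9, after a 6 h fast, mice weighed before and after ascitic fluid removal; the difference is tumor weight. %TWI derived from mean test vs control weight.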

[2] = Antitumor activity against ip dosed mouse EAC implanted in Swiss albino mouse assessed as inhibition of ascitic cell administered daily for 7 days measured on 9th day relative to control; format: functional, Ehrlich
Method in brief: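 Female Swiss albino mice (18-20 g, 6 per group, test vs vehicle control) given 2×10^6 EAC cells/0.2 mL ip. From day 2, compound in phosphate buffer pH 7.2 (2% Tween 80 in PBS if needed) given ip every 24 h for seven doses. Day 9, after a 6 h fast, ascitic fluid withdrawn and live cells counted by trypan blue and haemocytometer. %TCI derived from mean cells/ml in test vs control.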

CC(C)NC(=O)CCC(NS(=O)(=O)c1cccc2ccccc12)C(=O)NC(C)C (configuration not stated)
inhibition (INH) [1]: 17.74%
inhibition (INH) [2]: 43.96%

CCCCCNC(=O)CCC(NS(=O)(=O)c1cccc2ccccc12)C(=O)NCCCCC (configuration not stated)
inhibition (INH) [1]: 56.62%
inhibition (INH) [2]: 17.64%

NC(=O)CCC(NS(=O)(=O)c1ccc(Br)c2ccccc12)C(N)=O (configuration not stated)
inhibition (INH) [1]: 36.46%
inhibition (INH) [2]: 58.25%

CCCCNC(=O)CCC(NS(=O)(=O)c1cccc2ccccc12)C(=O)NCCCC (configuration not stated)
inhibition (INH) [1]: 14.34%
inhibition (INH) [2]: 16.17%

[N-]=[N+]=CC(=O)CC[C@H](N)C(=O)O [6-DIAZO-5-OXO-L-NORLEUCINE]
inhibition (INH) [1]: 100%
inhibition (INH) [2]: 100%

CCCCCNC(=O)CCC(NS(=O)(=O)c1ccc(Br)c2ccccc12)C(=O)NCCCCC (configuration not stated)
inhibition (INH) [1]: 22.81%
inhibition (INH) [2]: 10.42%

CCNC(=O)CCC(NS(=O)(=O)c1ccc(Br)c2ccccc12)C(=O)NCC (configuration not stated)
inhibition (INH) [1]: 24.34%
inhibition (INH) [2]: 16.22%

CCCNC(=O)CCC(NS(=O)(=O)c1ccc(Br)c2ccccc12)C(=O)NCCC (configuration not stated)
inhibition (INH) [1]: 2.96%
inhibition (INH) [2]: 14.86%

CCNC(=O)CCC(NS(=O)(=O)c1cccc2ccccc12)C(=O)NCC (configuration not stated)
inhibition (INH) [1]: 24.61%
inhibition (INH) [2]: 27.92%

CNC(=O)CCC(NS(=O)(=O)c1ccc(Cl)c2ccccc12)C(=O)NC (configuration not stated)
inhibition (INH) [1]: 20.57%
inhibition (INH) [2]: 46.52%

CCCCNC(=O)CCC(NS(=O)(=O)c1ccc(Cl)c2ccccc12)C(=O)NCCCC (configuration not stated)
inhibition (INH) [1]: 20.71%
inhibition (INH) [2]: 33.1%

O=C(CCC(NS(=O)(=O)c1ccc(Br)c2ccccc12)C(=O)NCc1ccccc1)NCc1ccccc1 (configuration not stated)
inhibition (INH) [1]: 8.99%
inhibition (INH) [2]: 23.5%

CC(C)CNC(=O)CCC(NS(=O)(=O)c1ccc(Cl)c2ccccc12)C(=O)NCC(C)C (configuration not stated)
inhibition (INH) [1]: 15.2%
inhibition (INH) [2]: 41.28%

O=C(CCC(NS(=O)(=O)c1cccc2ccccc12)C(=O)NC1CCCCC1)NC1CCCCC1 (configuration not stated)
inhibition (INH) [1]: 43.58%
inhibition (INH) [2]: 53.76%

CC(C)NC(=O)CCC(NS(=O)(=O)c1ccc(Cl)c2ccccc12)C(=O)NC(C)C (configuration not stated)
inhibition (INH) [1]: 24.68%
inhibition (INH) [2]: 75.17%

O=C(CCC(NS(=O)(=O)c1cccc2ccccc12)C(=O)NCc1ccccc1)NCc1ccccc1 (configuration not stated)
inhibition (INH) [1]: 17.04%
inhibition (INH) [2]: 34.46%

CCCNC(=O)CCC(NS(=O)(=O)c1ccc(Cl)c2ccccc12)C(=O)NCCC (configuration not stated)
inhibition (INH) [1]: 18.73%
inhibition (INH) [2]: 39.33%

COc1ccc2ccccc2c1S(=O)(=O)NC(CCC(=O)NCc1ccccc1)C(=O)NCc1ccccc1 (configuration not stated)
inhibition (INH) [1]: 7.57%
inhibition (INH) [2]: 18.78%

CNC(=O)CCC(NS(=O)(=O)c1cccc2ccccc12)C(=O)NC (configuration not stated)
inhibition (INH) [1]: 27.42%
inhibition (INH) [2]: 69.32%

COc1ccc2ccccc2c1S(=O)(=O)NC(CCC(=O)NC1CCCCC1)C(=O)NC1CCCCC1 (configuration not stated)
inhibition (INH) [1]: 13.52%
inhibition (INH) [2]: 4.34%

CCNC(=O)CCC(NS(=O)(=O)c1ccc(Cl)c2ccccc12)C(=O)NCC (configuration not stated)
inhibition (INH) [1]: 24.1%
inhibition (INH) [2]: 48.67%

CO[C@@]12[C@H](COC(N)=O)C3=C(C(=O)C(C)=C(N)C3=O)N1C[C@@H]1N[C@@H]12 [MITOMYCIN]
inhibition (INH) [1]: 100%
inhibition (INH) [2]: 100%

CCCCCCNC(=O)CCC(NS(=O)(=O)c1c(OC)ccc2ccccc12)C(=O)NCCCCCC (configuration not stated)
inhibition (INH) [1]: 5.19%
inhibition (INH) [2]: 14.79%

CCCCCCNC(=O)CCC(NS(=O)(=O)c1ccc(Cl)c2ccccc12)C(=O)NCCCCCC (configuration not stated)
inhibition (INH) [1]: 15.95%
inhibition (INH) [2]: 50.51%

NC(=O)CCC(NS(=O)(=O)c1cccc2ccccc12)C(N)=O (configuration not stated)
inhibition (INH) [1]: 32.19%
inhibition (INH) [2]: 38.34%

CNC(=O)CCC(NS(=O)(=O)c1ccc(Br)c2ccccc12)C(=O)NC (configuration not stated)
inhibition (INH) [1]: 20.58%
inhibition (INH) [2]: 10.62%

O=C(CCC(NS(=O)(=O)c1ccc(Cl)c2ccccc12)C(=O)NCc1ccccc1)NCc1ccccc1 (configuration not stated)
inhibition (INH) [1]: 22.69%
inhibition (INH) [2]: 22.94%

[N-]=[N+]=CC(=O)OC[C@H](N)C(=O)O [AZASERINE]
inhibition (INH) [1]: 100%
inhibition (INH) [2]: 100%

CC(C)CNC(=O)CCC(NS(=O)(=O)c1cccc2ccccc12)C(=O)NCC(C)C (configuration not stated)
inhibition (INH) [1]: 11.93%
inhibition (INH) [2]: 61.96%

NC(=O)CCC(NS(=O)(=O)c1ccc(Cl)c2ccccc12)C(N)=O (configuration not stated)
inhibition (INH) [1]: 55.21%
inhibition (INH) [2]: 48.52%

CCCNC(=O)CCC(NS(=O)(=O)c1cccc2ccccc12)C(=O)NCCC (configuration not stated)
inhibition (INH) [1]: 16.15%
inhibition (INH) [2]: 14.21%
